Assay results reported in ChEMBL document CHEMBL1221274, “Discovery and expanded SAR of 4,4-disubstituted quinazolin-2-ones as potent T-type calcium channel antagonists” (Bioorg Med Chem Lett, 2010).
Active and inactive are the calls of the source. The rule behind the calls is not given here.

Key:
[1] = Half life in rat; assay type: ADME, organism-based; details: in vivo
[2] = system: Rattus norvegicus; test: Effect on sleep-awake pattern in rat assessed as increase in delta sleep at 10 mg/kg, po for 16 hrs; assay type: functional, organism-based; set-up: dose 10 mg/kg
Outline: (§1)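 Crossover rat study over seven days, n = 7 male rats. ECoG and EMG recorded for 16 h and scored as active wake, light sleep, delta sleep or REM, as minutes per 30 min bin (±SEM). Each time point compared by linear mixed-effects ANOVA.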

[3] = Metabolic stability in human liver microsome assessed as compound remaining after 60 mins; assay type: ADME; details: liver microsomes, read-out: Stability
Outline: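 Human liver microsomes (0.2 mg protein/mL) incubated with test compound at 1 µM plus NADPH cofactor at 37 °C for 30 or 60 min; percent parent compound remaining measured.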

[4] = system: Rattus norvegicus; test: Antiepileptic activity in […] rat assessed as inhibition of total seizures at 10 mg/kg, po after 4 hrs; assay type: functional
Outline: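 Seizure suppression measured by EEG in WAG/Rij rats (absence epilepsy model) after oral dosing; total seizure time scored 4 h post dose and expressed as percent inhibition.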

[5] = Volume of distribution at steady state in rat; assay type: ADME, organism-based; details: in vivo, read-out: Vdss
[6] = system: Rattus norvegicus; test: Effect on sleep-awake pattern in rat assessed as decrease in active awake at 10 mg/kg, po for 16 hrs; assay type: functional, organism-based; set-up: dose 10 mg/kg; outline: as §1
[7] = Oral bioavailability in rat; assay type: ADME, organism-based; details: in vivo
[8] = Plasma clearance in monkey; assay type: ADME, organism-based, Macaca mulatta; details: rhesus monkey
[9] = target: Cytochrome P450 3A4 (Homo sapiens, UniProt P08684); test: Inhibition of CYP3A4; assay type: ADME; details: TDE = time-dependent effect
Cytochrome P450 3A4, sequence (P08684 whole entry): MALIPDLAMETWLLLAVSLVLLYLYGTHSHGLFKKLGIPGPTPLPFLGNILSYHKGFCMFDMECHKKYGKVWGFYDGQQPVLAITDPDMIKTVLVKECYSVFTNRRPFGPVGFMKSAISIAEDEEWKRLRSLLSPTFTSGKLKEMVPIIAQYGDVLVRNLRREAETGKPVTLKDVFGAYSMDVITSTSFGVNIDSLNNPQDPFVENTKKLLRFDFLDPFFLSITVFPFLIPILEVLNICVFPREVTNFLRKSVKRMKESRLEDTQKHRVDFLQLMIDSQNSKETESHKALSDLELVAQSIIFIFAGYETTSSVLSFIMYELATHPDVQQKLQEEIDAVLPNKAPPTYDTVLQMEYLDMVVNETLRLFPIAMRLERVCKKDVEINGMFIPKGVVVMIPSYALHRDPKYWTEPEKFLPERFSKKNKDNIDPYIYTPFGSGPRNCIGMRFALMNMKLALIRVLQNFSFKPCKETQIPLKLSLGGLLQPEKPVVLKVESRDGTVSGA

[10] = Plasma clearance in dog; assay type: ADME, organism-based, Canis lupus familiaris
[11] = system: Rattus norvegicus; test: Effect on sleep-awake pattern in rat assessed as decrease in REM sleep at 10 mg/kg, po for 16 hrs; assay type: functional, organism-based; set-up: dose 10 mg/kg; outline: as §1
[12] = species: Homo sapiens; test: Effect on human Pgp-mediated drug transport assessed as efflux ratio of permeability from basolateral to apical over apical to basolateral side
[13] = Oral bioavailability in monkey; assay type: ADME, organism-based, Macaca mulatta; details: rhesus monkey, in vivo
[14] = Plasma clearance in rat; assay type: ADME, organism-based
[15] = Volume of distribution at steady state in monkey; assay type: ADME, organism-based, Macaca mulatta; details: rhesus monkey, in vivo; read-out: Vdss
[16] = Plasma protein binding in rat; assay type: ADME, cell-free; details: read-out: PPB (converted)
[17] = Half life in monkey; assay type: ADME, organism-based, Macaca mulatta; details: rhesus monkey, in vivo
[18] = Volume of distribution at steady state in dog; assay type: ADME, organism-based, Canis lupus familiaris; details: in vivo, read-out: Vdss
[19] = species: Homo sapiens; test: Plasma protein binding in human; details: read-out: PPB (converted)
[20] = Half life in dog; assay type: ADME, organism-based, Canis lupus familiaris; details: in vivo
[21] = species: Rattus norvegicus; test: Effect on rat Pgp-mediated drug transport assessed as efflux ratio of permeability from basolateral to apical over apical to basolateral side
[22] = target: Voltage-dependent T-type calcium channel subunit alpha-1I (Homo sapiens) (UniProt Q9P0X4); test: Antagonist activity at Cav3.3 alpha1i by depolarized FLIPR assay; assay type: functional
Voltage-dependent T-type calcium channel subunit alpha-1I (Homo sapiens), sequence (Q9P0X4 whole entry): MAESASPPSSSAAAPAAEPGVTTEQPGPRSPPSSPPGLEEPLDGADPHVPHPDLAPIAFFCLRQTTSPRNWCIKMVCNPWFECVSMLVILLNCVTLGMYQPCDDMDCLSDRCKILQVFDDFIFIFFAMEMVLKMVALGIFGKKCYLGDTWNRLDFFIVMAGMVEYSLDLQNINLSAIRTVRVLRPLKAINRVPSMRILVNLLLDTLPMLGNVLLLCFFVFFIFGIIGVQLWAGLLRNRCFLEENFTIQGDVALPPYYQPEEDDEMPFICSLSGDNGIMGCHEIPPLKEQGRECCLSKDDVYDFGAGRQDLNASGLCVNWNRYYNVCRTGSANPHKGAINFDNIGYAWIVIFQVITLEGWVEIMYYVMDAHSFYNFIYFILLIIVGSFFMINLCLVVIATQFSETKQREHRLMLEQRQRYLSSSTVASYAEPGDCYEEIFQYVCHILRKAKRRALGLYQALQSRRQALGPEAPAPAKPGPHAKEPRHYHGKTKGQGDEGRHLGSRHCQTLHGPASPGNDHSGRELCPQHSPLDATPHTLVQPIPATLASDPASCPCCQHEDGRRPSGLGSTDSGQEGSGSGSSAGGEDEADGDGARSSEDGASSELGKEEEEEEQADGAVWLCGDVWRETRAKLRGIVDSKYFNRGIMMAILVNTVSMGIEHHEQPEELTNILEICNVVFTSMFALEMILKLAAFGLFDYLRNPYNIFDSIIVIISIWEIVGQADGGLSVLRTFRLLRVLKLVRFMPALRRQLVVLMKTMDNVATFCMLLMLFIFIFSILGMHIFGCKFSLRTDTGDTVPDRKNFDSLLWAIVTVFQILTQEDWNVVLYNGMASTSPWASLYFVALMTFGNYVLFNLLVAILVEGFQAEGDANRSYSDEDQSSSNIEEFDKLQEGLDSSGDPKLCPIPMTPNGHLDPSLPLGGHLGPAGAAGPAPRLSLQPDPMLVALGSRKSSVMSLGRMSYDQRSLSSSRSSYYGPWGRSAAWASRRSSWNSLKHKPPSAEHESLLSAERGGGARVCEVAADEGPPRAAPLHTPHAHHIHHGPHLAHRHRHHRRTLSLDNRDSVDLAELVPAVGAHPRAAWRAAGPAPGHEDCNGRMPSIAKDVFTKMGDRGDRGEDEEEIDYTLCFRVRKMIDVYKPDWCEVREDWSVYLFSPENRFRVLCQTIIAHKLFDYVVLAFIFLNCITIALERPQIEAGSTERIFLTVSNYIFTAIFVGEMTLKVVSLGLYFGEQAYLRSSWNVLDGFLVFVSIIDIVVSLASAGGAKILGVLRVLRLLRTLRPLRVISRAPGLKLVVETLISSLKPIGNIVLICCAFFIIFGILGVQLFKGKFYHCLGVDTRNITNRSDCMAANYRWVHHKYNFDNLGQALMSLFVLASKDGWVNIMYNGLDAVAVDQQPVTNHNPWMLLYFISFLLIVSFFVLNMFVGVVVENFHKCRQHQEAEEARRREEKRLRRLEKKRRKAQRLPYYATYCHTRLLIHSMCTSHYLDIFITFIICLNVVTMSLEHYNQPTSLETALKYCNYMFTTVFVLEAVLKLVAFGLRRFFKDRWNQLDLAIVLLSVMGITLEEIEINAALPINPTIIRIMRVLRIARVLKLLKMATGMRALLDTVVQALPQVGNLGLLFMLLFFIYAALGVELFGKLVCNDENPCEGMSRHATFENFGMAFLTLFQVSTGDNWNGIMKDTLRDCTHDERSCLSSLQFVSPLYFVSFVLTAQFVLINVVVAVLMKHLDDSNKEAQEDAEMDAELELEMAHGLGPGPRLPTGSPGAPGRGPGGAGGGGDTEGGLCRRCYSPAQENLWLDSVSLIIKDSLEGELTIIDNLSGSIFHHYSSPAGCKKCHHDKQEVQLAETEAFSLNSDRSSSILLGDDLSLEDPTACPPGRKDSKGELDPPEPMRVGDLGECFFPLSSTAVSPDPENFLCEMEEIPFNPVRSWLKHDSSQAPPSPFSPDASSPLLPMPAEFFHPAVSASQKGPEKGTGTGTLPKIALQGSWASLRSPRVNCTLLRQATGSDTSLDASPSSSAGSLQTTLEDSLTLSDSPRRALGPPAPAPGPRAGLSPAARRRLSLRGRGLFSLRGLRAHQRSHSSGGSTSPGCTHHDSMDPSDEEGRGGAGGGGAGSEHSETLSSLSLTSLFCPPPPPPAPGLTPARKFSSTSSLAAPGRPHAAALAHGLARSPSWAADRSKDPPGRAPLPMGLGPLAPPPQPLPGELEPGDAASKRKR

[23] = target: T1, PXR (nuclear receptor subfamily 1 group I member 2) (Homo sapiens, UniProt O75469); test: PXR activation relative to rifampicin at 10 uM; details: activation
T1 sequence (O75469 whole entry): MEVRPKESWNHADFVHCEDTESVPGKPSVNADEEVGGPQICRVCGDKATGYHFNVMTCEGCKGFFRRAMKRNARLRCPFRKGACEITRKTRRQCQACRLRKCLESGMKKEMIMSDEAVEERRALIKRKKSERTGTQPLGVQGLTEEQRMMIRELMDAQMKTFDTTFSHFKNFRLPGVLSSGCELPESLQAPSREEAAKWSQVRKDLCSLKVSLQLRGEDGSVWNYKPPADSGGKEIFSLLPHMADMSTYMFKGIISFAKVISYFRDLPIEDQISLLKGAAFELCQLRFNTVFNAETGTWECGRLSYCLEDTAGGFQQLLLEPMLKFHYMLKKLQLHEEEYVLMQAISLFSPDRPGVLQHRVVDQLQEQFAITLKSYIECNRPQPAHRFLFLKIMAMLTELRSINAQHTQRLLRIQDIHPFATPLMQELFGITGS

[24] = target: Voltage-dependent T-type calcium channel subunit alpha-1I (Homo sapiens) (UniProt Q9P0X4); test: Antagonist activity at Cav3.3 alpha1i by hyperpolarized FLIPR assay; assay type: functional
[25] = target: T2, Nuclear receptor subfamily 1 group I member 2 (Homo sapiens, UniProt O75469); test: PXR activation relative to rifampicin at 10 uM; details: 10 µM
T2 sequence (O75469 whole entry): T1 sequence (O75469 whole entry)

O=C1Nc2ccc(F)c(F)c2C(CC(F)F)(c2ccc(F)cc2)N1CC(F)(F)F (centres undefined)
half-life [1]: 1.6 h | Activity [2]: Active | remaining at 1 h [3]: 68% | inhibition in vivo at 10 mg/kg [4]: 70% | Vd [5]: 6.7 L/kg | Activity [6]: Active | bioavailability [7]: 15% | clearance [8]: 23 mL/min/kg | inhibition (INH) [9]: tde | clearance [10]: 10.5 mL/min/kg | Activity [11]: Active | Ratio [12]: 1.2 | bioavailability [13]: 15% | clearance [14]: 55 mL/min/kg | Vd [15]: 9.8 L/kg | fraction unbound [16]: 0.021 | half-life [17]: 5.8 h | Vd [18]: 3.6 L/kg | fraction unbound [19]: 0.015 | half-life [20]: 5.9 h | Ratio [21]: 1.5 | Activity [22]: 14 nM | activation at 10 µM [23]: 35%

CCCC1(c2cccc(Oc3ccccn3)c2)c2cc(Cl)ccc2NC(=O)N1CC(F)(F)F (centres undefined)
Activity [22]: 73 nM

CCCC1(c2cccc(OC)c2)c2cc(Cl)ccc2NC(=O)N1CC(F)(F)F (centres undefined)
Activity [22]: 171 nM

C=CCC1(c2ccccc2)c2cc(Cl)ccc2NC(=O)N1CC(F)(F)F (centres undefined)
Activity [22]: 87 nM

O=C1Nc2ccc(F)c(F)c2C(CCF)(c2ccc(F)cc2)N1CC(F)(F)F (centres undefined)
remaining at 1 h [3]: 66% | Activity [22]: 17 nM | activation at 10 µM [23]: 53%

N#CC1(c2ccc(F)cc2)c2c(ccc(F)c2F)NC(=O)N1CC(F)(F)F (centres undefined)
Activity [22]: 290 nM

CCC1(c2ccc(F)cc2)c2c(ccc(F)c2F)N(CCOC)C(=O)N1CC(F)(F)F (centres undefined)
Activity [22]: 53 nM | activation at 10 µM [23]: 70%

CCC1(c2ccccc2)c2cc(Cl)ccc2NC(=O)N1C (centres undefined)
Activity [24]: 2170 nM | Activity [22]: 847 nM

CCCC1(c2ccc(F)cc2)c2cc(Cl)ccc2NC(=O)N1CC(F)(F)F (single isomer, unassigned; 24A)
Activity [22]: 25 nM

CCC(C)C1(C2CC2)c2cc(Cl)ccc2NC(=O)N1CC(F)(F)F (centres undefined)
Activity [22]: 447 nM

CCCC1(c2ccccc2)c2cc(F)ccc2NC(=O)N1CC(F)(F)F (centres undefined)
Activity [22]: 38 nM | activation at 10 µM [23]: 49%

CCC1(c2ccc(F)cc2)c2cc(F)ccc2NC(=O)N1CC(F)(F)F (centres undefined)
Activity [22]: 25 nM | activation at 10 µM [23]: 58%

O=C1Nc2ccc(F)c(F)c2C(CCO)(c2ccc(F)cc2)N1CC(F)(F)F (centres undefined)
Activity [22]: 3090 nM

CCC1(c2ccccc2)c2c(F)ccc(F)c2NC(=O)N1CC(F)(F)F (centres undefined)
Activity [22]: 657 nM | activation at 10 µM [23]: 91%

CCCC1(c2ccc(OC)cc2)c2cc(Cl)ccc2NC(=O)N1CC(F)(F)F (centres undefined)
Activity [22]: 879 nM

CCC1(c2ccccc2)c2cc(F)ccc2NC(=O)N1CC(F)(F)F (single isomer, unassigned; 35B) [listing 1 of 2 here]
Activity [22]: 3740 nM

O=C1Nc2ccc(Cl)cc2C(CCF)(c2ccc(F)cc2)N1CC(F)(F)F (single isomer, unassigned; 30B)
Activity [22]: 905 nM

CCC1(c2ccc(F)cc2)c2c(ccc(F)c2F)NC(=O)N1CC(F)(F)F (centres undefined)
remaining at 1 h [3]: < 1% | Activity [22]: 16 nM | activation at 10 µM [23]: 52%

CCC1(c2ccccc2)c2c(ccc(F)c2F)NC(=O)N1CC(F)(F)F (stereo in doubt; 36B)
Activity [22]: 2040 nM

CCC1(c2ccccc2)c2cc(Cl)ccc2NC(=O)N1CC(F)(F)F (single isomer, unassigned; 21B)
Activity [22]: 3880 nM

CCCCC1(C2CC2)c2cc(Cl)ccc2NC(=O)N1CC(F)(F)F (centres undefined)
Activity [22]: 111 nM

N#Cc1ccc([C@@]2(C3CC3)c3cc(Cl)ccc3NC(=O)N2CC(F)(F)F)cc1
Activity [24]: 590 nM | Activity [22]: 14 nM

CCC1(c2ccccc2)c2cc(F)ccc2NC(=O)N1CC(F)(F)F (single isomer, unassigned; 35A) [listing 1 of 2 here]
Activity [22]: 50 nM

CCCC1(c2ccc(F)cc2)c2c(ccc(F)c2F)NC(=O)N1CC(F)(F)F (centres undefined)
Activity [22]: 6 nM | activation at 10 µM [23]: 73%

O=C1Nc2ccc(Cl)cc2C(CC(F)F)(c2ccc(F)cc2)N1CC(F)(F)F (single isomer, unassigned; 31A)
Activity [22]: 60 nM

CCC1(c2ccccc2)c2cc(F)ccc2NC(=O)N1CC(F)(F)F (single isomer, unassigned; 35A) [listing 2 of 2 here]
Activation [25]: 63%

CCC1(c2ccccc2)c2c(ccc(Cl)c2F)NC(=O)N1CC(F)(F)F (centres undefined)
Activity [22]: 132 nM | activation at 10 µM [23]: 61%

CCC1(c2ccccc2)c2c(ccc(F)c2F)NC(=O)N1CC(F)(F)F (single isomer, unassigned) [listing 1 of 2 here]
activation at 10 µM [23]: 48%

CCC1(c2ccccc2)c2cc(Cl)ccc2NC(=O)N1CC(F)(F)F (single isomer, unassigned; 21A)
Activity [22]: 71 nM

CCC1(c2ccccc2)c2c(F)cccc2NC(=O)N1CC(F)(F)F (centres undefined)
Activity [22]: 111 nM | activation at 10 µM [23]: 83%

CCCC1(c2cccc(-c3ccnn3C)c2)c2cc(Cl)ccc2NC(=O)N1CC(F)(F)F (centres undefined)
Activity [22]: 318 nM

O=C1Nc2ccc(Cl)cc2C(CCF)(c2ccc(F)cc2)N1CC(F)(F)F (single isomer, unassigned; 30A)
Activity [22]: 42 nM

CCC1(c2ccccc2)c2c(ccc(F)c2F)NC(=O)N1CC(F)(F)F (single isomer, unassigned) [listing 2 of 2 here]
Activity [22]: 20 nM

CCC1(c2ccc(F)cc2)c2c(ccc(F)c2F)N(Cc2c(C)noc2C)C(=O)N1CC(F)(F)F (centres undefined)
Activity [22]: 1830 nM

CCC1(c2ccc(F)c(F)c2)c2cc(Cl)ccc2NC(=O)N1CC(F)(F)F (centres undefined)
Activity [22]: 141 nM

O=C1Nc2ccc(Cl)cc2C(CC(F)F)(c2ccc(F)cc2)N1CC(F)(F)F (single isomer, unassigned; 31B)
Activity [22]: 469 nM

CCCC1(c2ccc(F)cc2)c2cc(Cl)ccc2NC(=O)N1CC(F)(F)F (single isomer, unassigned; 24B)
Activity [22]: 1320 nM

CC[C@]1(c2ccc(F)cc2)c2cc(Cl)ccc2NC(=O)N1CC(F)(F)F
Activity [24]: 239 nM | Activity [22]: 61 nM

CC(C)(C)C1(c2ccccc2)c2cc(F)ccc2NC(=O)N1CC(F)(F)F (centres undefined)
Activity [22]: 757 nM | activation at 10 µM [23]: 44%

CCCC1(c2cccc(N3CCOCC3)c2)c2cc(Cl)ccc2NC(=O)N1CC(F)(F)F (centres undefined)
Activity [22]: 161 nM

CCC1(c2ccccc2)c2cc(F)ccc2NC(=O)N1CC(F)(F)F (single isomer, unassigned; 35B) [listing 2 of 2 here]
activation at 10 µM [23]: 74%

CCCC1(c2cccc(-c3nccs3)c2)c2cc(Cl)ccc2NC(=O)N1CC(F)(F)F (centres undefined)
Activity [22]: 62 nM
